ChEMBL document CHEMBL1125798, “Synthesis and biological activity of a series of diaryl-substituted alpha-cyano-beta-hydroxypropenamides, a new class of anthelmintic agents” (1991)

Legend:
Format in all cases: functional
Ascaris suum [1] = assay: Effect on succinate formation by isolated Ascaris suum mitochondria at a concentration of 0 uM
How it was run: (§1)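 Body-wall muscle mitochondria from adult A. suum (4-5 mg protein) were preincubated for 5 min at 30 °C, pH 7.4, with inhibitor in 170 mM mannitol, 50 mM sucrose, 10 mM 32Pi-phosphate, 1 mM MgCl2, 0.4 mM ADP and 0.1 unit hexokinase. Reaction was started with 10 mM malate and stopped after 15 min with perchloric acid. 32P-organic phosphate and succinate were measured in extracts; duplicate runs.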

Ovis aries [2] = assay: Anthelmintic activity against sheep, infected with Haemonchus contortus, at a dose of 30 mg/kg.
How it was run: (§2)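 Merino ewes and wethers (12-15 months, 25-35 kg) received L3 intraruminally on day 0. Susceptible strains: H. contortus 6000, O. circumcincta 8000, T. colubriformis 8000. Benzimidazole-resistant strains: 8000, 9000, 9000. Animals were allocated by day-27 fecal egg count (n = 4-7) and given a single intraruminal dose in 0.5% carboxymethylcellulose saline. Adult worms in abomasum and small intestine were counted on day 35. Result is mean % reduction vs untreated controls.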

Rodentolepis nana [3] = assay: The compound was tested for anthelmintic activity against mice, infected with parasite Hymenolepis nana at a dose of 31(ppm in feed)
How it was run: (§3)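 Compound was given in feed ad libitum from 24 h postinfection for 18 days, four mice per group. On day 19, N. dubius were counted in the duodenum and H. nana in the ileum. Result is % reduction of mean worm burden vs untreated control; ≤25% was recorded as 0.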

Ascaris suum [4] = assay: Effect on incorporation of [32Pi] by isolated Ascaris suum mitochondria at a concentration of 50 uM.; how it was run: as §1
Ascaris suum [5] = assay: Effect on succinate formation by isolated Ascaris suum mitochondria at a concentration of 3 uM; how it was run: as §1
Ascaris suum [6] = assay: Effect on succinate formation by isolated Ascaris suum mitochondria at a concentration of 10 uM; how it was run: as §1
Ovis aries [7] = assay: Anthelmintic activity against sheep, infected with Ostertagia circumcincta, at a dose of 30 mg/kg.; how it was run: as §2
Rodentolepis nana [8] = assay: Anthelmintic activity against mice infected with parasite Hymenolepis nana at a dose of 62(ppm in feed).; how it was run: as §3
Ovis aries [9] = assay: Anthelmintic activity against sheep, infected with Trichostrongylus colubriformis, at a dose of 30 mg/kg.; how it was run: as §2
Ascaris suum [10] = assay: Effect on succinate formation by isolated Ascaris suum mitochondria at a concentration of 50 uM; how it was run: as §1
Ascaris suum [11] = assay: Effect on incorporation of [32Pi] by isolated Ascaris suum mitochondria at a concentration of 25 uM; how it was run: as §1
Ascaris suum [12] = assay: Effect on succinate formation by isolated Ascaris suum mitochondria at a concentration of 25 uM; how it was run: as §1
Ovis aries [13] = assay: Anthelmintic activity against sheep, infected with Haemonchus contortus, at a dose of 20 mg/kg.; how it was run: as §2
Ascaris suum [14] = assay: Effect on incorporation of [32Pi] by isolated Ascaris suum mitochondria at a concentration of 10 uM; how it was run: as §1
Ascaris suum [15] = assay: Effect on incorporation of [32Pi] by isolated Ascaris suum mitochondria at a concentration of 0 uM; how it was run: as §1
Ovis aries [16] = assay: Anthelmintic activity against sheep, infected with Ostertagia circumcincta, at a dose of 20 mg/kg.; how it was run: as §2
Ovis aries [17] = assay: Anthelmintic activity against sheep, infected with Trichostrongylus colubriformis, at a dose of 20 mg/kg.; how it was run: as §2
[18] = system: Heligmosomoides polygyrus; assay: Anthelmintic activity against mice, infected with parasite Nematospiroides dubius, at a dose of 31(ppm in feed); how it was run: as §3
[19] = system: Heligmosomoides polygyrus; assay: Anthelmintic activity against mice infected with parasite Nematospiroides dubius, at a dose of 62(ppm in feed).; how it was run: as §3
Ascaris suum [20] = assay: Effect on incorporation of [32Pi] by isolated Ascaris suum mitochondria at a concentration of 3 uM; how it was run: as §1
[21] = system: Heligmosomoides polygyrus; assay: Anthelmintic activity against mice, infected with parasite Nematospiroides dubius, at a dose of 31 p.p.m. in feed; how it was run: as §3
Rodentolepis nana [22] = assay: The compound was tested for anthelmintic activity against mice, infected with parasite Hymenolepis nana at a dose of 125 p.p.m. in feed; how it was run: as §3
[23] = system: Heligmosomoides polygyrus; assay: Anthelmintic activity against mice, infected with parasite Nematospiroides dubius, at a dose of 125 ppm in feed; how it was run: as §3
Rodentolepis nana [24] = assay: The compound was tested for anthelmintic activity against mice, infected with parasite Hymenolepis nana at a dose of 31 p.p.m. in feed; how it was run: as §3
Rodentolepis nana [25] = assay: Anthelmintic activity against mice infected with parasite Hymenolepis nana at a dose of 125 ppm (in feed); how it was run: as §3
[26] = system: Heligmosomoides polygyrus; assay: Anthelmintic activity against mice, infected with parasite Nematospiroides dubius, at a dose of 125 (ppm in feed); how it was run: as §3
[27] = system: Heligmosomoides polygyrus; assay: Anthelmintic activity against mice, infected with parasite Nematospiroides dubius, at a dose of 250 pm in feed); how it was run: as §3
Rodentolepis nana [28] = assay: The compound was tested for anthelmintic activity against mice, infected with parasite Hymenolepis nana at a dose of 250(ppm in feed); how it was run: as §3
Rodentolepis nana [29] = assay: The compound was tested for anthelmintic activity against mice, infected with parasite Hymenolepis nana at a dose of 875(ppm in feed); how it was run: as §3
[30] = system: Heligmosomoides polygyrus; assay: Anthelmintic activity against mice, infected with parasite Nematospiroides dubius, at a dose of 875(ppm in feed); how it was run: as §3
Rodentolepis nana [31] = assay: The compound was tested for anthelmintic activity against mice, infected with parasite Hymenolepis nana at a dose of 125(ppm in feed); how it was run: as §3
[32] = system: Heligmosomoides polygyrus; assay: Anthelmintic activity against mice, infected with parasite Nematospiroides dubius, at a dose of 62(ppm in feed); how it was run: as §3
Rodentolepis nana [33] = assay: The compound was tested for anthelmintic activity against mice, infected with parasite Hymenolepis nana at a dose of 62(ppm in feed); how it was run: as §3
[34] = system: Heligmosomoides polygyrus; assay: Anthelmintic activity against mice, infected with parasite Nematospiroides dubius, at a dose of 125(ppm in feed); how it was run: as §3
[35] = system: Heligmosomoides polygyrus; assay: Anthelmintic activity against mice, infected with parasite Nematospiroides dubius, at a dose of 1000(ppm in feed); how it was run: as §3
Rodentolepis nana [36] = assay: The compound was tested for anthelmintic activity against mice, infected with parasite Hymenolepis nana at a dose of 1000(ppm in feed); how it was run: as §3

SMILES: N#C/C(C(=O)Nc1ccc(C(F)(F)F)cc1)=C(/O)c1ccc(C(F)(F)F)cc1
- EC (Ascaris suum [1]): 0.48 uM 15min-1 mg-1
- Reduction (Ovis aries [2]): 100%
- Reduction (Rodentolepis nana [3]): 0%
- EC (Ascaris suum [4]): 0.05 uM 15min-1 mg-1
- EC (Ascaris suum [5]): 0.63 uM 15min-1 mg-1
- EC (Ascaris suum [6]): 0.75 uM 15min-1 mg-1
- Reduction (Ovis aries [7]): 0%
- Reduction (Rodentolepis nana [8]): 0%
- Reduction (Ovis aries [9]): 0%
- EC (Ascaris suum [10]): 1.17 uM 15min-1 mg-1
- EC (Ascaris suum [11]): 0.15 uM 15min-1 mg-1
- EC (Ascaris suum [12]): 0.86 uM 15min-1 mg-1
- Reduction (Ovis aries [13]): 100%
- EC (Ascaris suum [14]): 0.28 uM 15min-1 mg-1
- EC (Ascaris suum [15]): 0.39 uM 15min-1 mg-1
- Reduction (Ovis aries [16]): 66%
- Reduction (Ovis aries [17]): 0%
- Reduction [18]: 76%
- Reduction [19]: 100%
- EC (Ascaris suum [20]): 0.35 uM 15min-1 mg-1

SMILES: COC(=O)Nc1nc2cc([S+]([O-])c3ccccc3)ccc2[nH]1 (stereo unspecified) [OXFENDAZOLE]
- Reduction [21]: 100%
- Reduction (Rodentolepis nana [22]): 100%
- Reduction [23]: 100%
- Reduction (Rodentolepis nana [24]): 0%

SMILES: N#C/C(C(=O)Nc1ccc([N+](=O)[O-])cc1)=C(/O)c1ccc(C(F)(F)F)cc1
- Reduction (Rodentolepis nana [25]): 0%
- Reduction [26]: 50%
- Reduction [27]: 100%
- Reduction (Rodentolepis nana [28]): 100%

SMILES: N#C/C(C(=O)Nc1ccc(C(F)(F)F)cc1)=C(/O)c1ccccc1
- Reduction (Rodentolepis nana [29]): 0%
- Reduction [30]: 0%

SMILES: N#C/C(C(=O)Nc1ccc(C(F)(F)F)cc1)=C(/O)c1ccc(Br)cc1
- Reduction (Rodentolepis nana [31]): 100%
- Reduction [32]: 45%
- Reduction (Rodentolepis nana [33]): 92%
- Reduction [34]: 99%

SMILES: N#C/C(C(=O)Nc1ccccc1)=C(/O)c1ccccc1
- Reduction [35]: 0%
- Reduction (Rodentolepis nana [36]): 0%
